Our source for the Activity, Ki and inhibition values is ChEMBL document CHEMBL1833899, “Targeting hypoxic tumor cell viability with carbohydrate-based carbonic anhydrase IX and XII inhibitors” (J Med Chem, 2011).

A short description of series [1]: Cytotoxicity against CA9-deficient chinese hamster PS120 cells assessed as cell viability at 100 uM and pH 7.5 after 24 hrs by giemsa staining. In kind it is cell-based, Cricetulus griseus. Particulars: ps120, pH 7.5, 24 h. The gist of the method:
(§1)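 PS120-pev fibroblasts (CCL39-derived, no CA IX) attached, then held 24 h in HCO3−-free DMEM with 30 mM HEPES at pHo 7.5, 10% dialyzed serum, 0.1 mM hypoxanthine and 0.1 mM uridine triphosphate, in CO2/HCO3−-free atmosphere, with compound or DMSO. Then returned to regular medium under 5% CO2 for 7 days; Giemsa staining; scored viable or not viable.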

Series [2] in a line: Cytotoxicity against CA9-deficient chinese hamster PS120 cells assessed as cell viability at 30 uM and pH 7.5 after 24 hrs by giemsa staining. Particulars: ps120, pH 7.5, 24 h. Format: cell-based, Cricetulus griseus. The gist of the method:
as §1

Series [3] can be described thus: Cytotoxicity against CA9-deficient chinese hamster PS120 cells assessed as cell viability at 300 uM and pH 7.5 after 24 hrs by giemsa staining. Format: cell-based, Cricetulus griseus. Particulars: ps120, pH 7.5, 24 h. An outline of the steps:
as §1

Series [4] can be described thus: Cytotoxicity against CA9-deficient chinese hamster PS120 cells assessed as cell viability at 60 uM and pH 7.5 after 24 hrs by giemsa staining. Particulars: ps120, pH 7.5, 24 h. Format: cell-based, Cricetulus griseus. An outline of the steps: as §1
Series [5] has as its target T1, Carbonic anhydrase 9 (Homo sapiens, UniProt Q16790).
Series [6] addresses T1, Carbonic anhydrase 9. Particulars: PS120, at 60 µM.
Series [7] in a line: Antiproliferative activity against human LS 174T cells expressing shca9 under hypoxia condition at 60 uM after 3 days by cell counting technique relative to control. Format: functional, LS174T. The gist of the method:
(§2)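 LS174Tr colon carcinoma cells carrying Tet-inducible ca9 shRNA plus nontarget (ctl) or constitutive ca12 shRNA. Tet (1 µg/ml) added 4 days before assay for ca12-silenced cells. 6 x 10^4 cells seeded; 24 h later moved to hypoxia (1% O2) with or without inhibitor (DMSO control). Cells detached and Coulter-counted every 24 h for 3 days; proliferation index = daily count / count at 24 h post-seeding.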

For series [8], the system named is LS174T. Put plainly: Reduction in CA9 mRNA level in human LS 174T cells expressing shca9 and tetracyclin repressor under normoxia condition at 60 uM after 48 hrs by Western blot analysis. Format: functional, cell-based.
The subject of series [9] is LS174T. Put plainly: Reduction in CA9 mRNA level in human LS 174T cells expressing shca9 and tetracyclin repressor under hypoxia condition at 60 uM after 48 hrs by Western blot analysis. Format: functional, cell-based. (In general: Immunoblotting shows a protein as a band on a membrane.)
In series [10] the test system is LS174T. Briefly: Reduction in CA9 level in human LS 174T cells expressing shca9 and tetracyclin repressor under hypoxia condition at 60 uM after 48 hrs by Western blot analysis. In kind it is functional, cell-based. The gist of the method:
(§3)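 Stable LS-shca9/ctl cells kept without Tet for 4 days, then placed in normoxia (21% O2) or hypoxia (1% O2) for 48 h with or without 60 µM compound. Whole-cell SDS lysates (40 µg protein) run on 7.5% SDS-PAGE and immunoblotted with M75 anti-CA IX; Hsp90 as loading control; HRP secondary with ECL detection.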

Series [11] in a line: Antiproliferative activity against ca9/ca12 double silenced human LS 174T cells under hypoxia assessed as decrease in cell proliferation at 60 uM after 3 days by cell counting technique relative to control. Format: functional, LS174T. Set-up: scale not given: the % may be the effect or the level left. The gist of the method: as §2
In series [12] the test system is LS174T. Briefly: Reduction in CA9 protein level in human LS 174T cells expressing shca9 and tetracyclin repressor under normoxia condition at 60 uM after 48 hrs by Western blot analysis. Format: functional, cell-based. The gist of the method:
as §3

Molecules are shown by their SMILES. pKi: −log10 of the molar value. Activity calls are given as the source filed them. The calls are words filed in the database; no cut-off is given here.

Consider `NS(=O)(=O)c1ccc(-n2cc(CS(=O)(=O)[C@@H]3O[C@H](CO)[C@@H](O)[C@H](O)[C@H]3O)nn2)cc1`, for which the Activity entry in series [1], in series [2], in series [3] and in series [4] was “Non-toxic” in each case.
The term pKi denotes the negative decadic logarithm of the Ki, by convention in mol/L. For the compound `NS(=O)(=O)c1ccc(-n2nnc(CS[C@@H]3O[C@H](CO)[C@H](O)[C@H](O)[C@H]3O)c2I)cc1`, the pKi on Carbonic anhydrase 9 [5] was 8.14.
In the case of `CC(=O)OC[C@H]1O[C@@H](S(=O)(=O)Cc2nnn(-c3ccc(S(N)(=O)=O)cc3)c2I)[C@H](OC(C)=O)[C@@H](OC(C)=O)[C@@H]1O[C@H]1O[C@H](COC(C)=O)[C@@H](OC(C)=O)[C@H](OC(C)=O)[C@H]1OC(C)=O`, the pKi on Carbonic anhydrase 9 [5] was 7.00.
Regarding `NS(=O)(=O)c1ccc(-n2nnc(CS(=O)(=O)[C@@H]3O[C@H](CO)[C@@H](O)[C@H](O)[C@H]3O)c2I)cc1`, the Activity result in series [1] is listed as “Non-toxic”; in series [2], “Non-toxic”; in series [3] it was “Toxic”; in series [4], “Non-toxic”. At Carbonic anhydrase 9 [5], the pKi is 7.21.
Consider `CC(=O)OC[C@H]1O[C@@H](S(=O)(=O)Cc2cn(-c3ccc(S(N)(=O)=O)cc3)nn2)[C@H](OC(C)=O)[C@@H](OC(C)=O)[C@@H]1OC(C)=O`, for which the Activity entry in series [1], in [2], in [3] and in [4] was “Non-toxic” each time.
As to `NS(=O)(=O)c1ccc(-n2nnc(CS(=O)(=O)[C@@H]3O[C@H](CO)[C@H](O)[C@H](O)[C@H]3O)c2I)cc1`, the pKi at Carbonic anhydrase 9 [5] is 7.05.
Consider `CC(=O)OC[C@H]1O[C@@H](SCc2nnn(-c3ccc(S(N)(=O)=O)cc3)c2I)[C@H](OC(C)=O)[C@@H](OC(C)=O)[C@H]1OC(C)=O`, for which the pKi at Carbonic anhydrase 9 [5] was 7.02.
For `NS(=O)(=O)c1ccc(-n2cc(CS[C@@H]3O[C@H](CO)[C@@H](O)[C@H](O)[C@H]3O)nn2)cc1`, the Activity result in series [1], in series [2], in [3] and in series [4] was “Non-toxic” throughout.
Regarding `NS(=O)(=O)c1ccc(-n2nnc(CS[C@@H]3O[C@H](CO)[C@@H](O)[C@H](O)[C@H]3O)c2I)cc1`, the Activity entry in series [1], in series [2], in [3] and in [4] was “Non-toxic” throughout. For the same compound, the pKi at Carbonic anhydrase 9 [5] is 8.19.
On to `CC(=O)Nc1nnc(S(N)(=O)=O)s1` [ACETAZOLAMIDE], for which the Activity result in series [1] is “Non-toxic”; in series [2] it was “Non-toxic”; in series [3] it was “Toxic”; in [4], “Non-toxic”.
The compound `CC(=O)OC[C@H]1O[C@@H](S(=O)(=O)Cc2cn(-c3ccc(S(N)(=O)=O)cc3)nn2)[C@H](OC(C)=O)[C@@H](OC(C)=O)[C@@H]1O[C@H]1O[C@H](COC(C)=O)[C@@H](OC(C)=O)[C@H](OC(C)=O)[C@H]1OC(C)=O` had a negative-log Ki (pKi) at Carbonic anhydrase 9 [5] of 7.21.
Take `NS(=O)(=O)c1ccc(-n2nnc(CS(=O)(=O)[C@@H]3O[C@H](CO)[C@@H](O[C@H]4O[C@H](CO)[C@@H](O)[C@H](O)[C@H]4O)[C@H](O)[C@H]3O)c2I)cc1`: the negative-log Ki (pKi) on Carbonic anhydrase 9 [5] was 7.17.
Take `CC(=O)OC[C@H]1O[C@@H](SCc2cn(-c3ccc(S(N)(=O)=O)cc3)nn2)[C@H](OC(C)=O)[C@@H](OC(C)=O)[C@@H]1OC(C)=O`: the Activity entry in series [1], in [2] and in series [4] was “Non-toxic” each time.
The compound `CC(=O)OC[C@H]1O[C@@H](S(=O)(=O)Cc2nnn(-c3ccc(S(N)(=O)=O)cc3)c2I)[C@H](OC(C)=O)[C@@H](OC(C)=O)[C@H]1OC(C)=O` showed a pKi on Carbonic anhydrase 9 [5] of 7.01.
`CC(=O)OC[C@H]1O[C@@H](SCc2nnn(-c3ccc(S(N)(=O)=O)cc3)c2C#CCO)[C@H](OC(C)=O)[C@@H](OC(C)=O)[C@H]1OC(C)=O` gave a pKi on Carbonic anhydrase 9 [5] of 7.04.
For the compound `NS(=O)(=O)c1ccc(-n2cc(CS(=O)(=O)[C@@H]3O[C@H](CO)[C@@H](O[C@H]4O[C@H](CO)[C@@H](O)[C@H](O)[C@H]4O)[C@H](O)[C@H]3O)nn2)cc1`, the pKi at Carbonic anhydrase 9 [5] is 7.15.
In the case of `CC(=O)OC[C@H]1O[C@@H](SCc2nnn(-c3ccc(S(N)(=O)=O)cc3)c2I)[C@H](OC(C)=O)[C@@H](OC(C)=O)[C@@H]1OC(C)=O`, the inhibition result on Carbonic anhydrase 9 [6] was “Active”. Further, the Activity in series [7] is recorded as 60%; in [1] it was “Toxic”; in series [2], “Non-toxic”; in series [11] it was 16%; in [3], “Toxic”; in [4], “Non-toxic”. Also, the result in the series with LS174T [8], in the series with LS174T [9], in the series on LS174T [10] and with LS174T [12] was Active. At Carbonic anhydrase 9 [5], this compound had a pKi of 8.21.
For the compound `CC(=O)OC[C@H]1O[C@@H](S(=O)(=O)Cc2nnn(-c3ccc(S(N)(=O)=O)cc3)c2I)[C@H](OC(C)=O)[C@@H](OC(C)=O)[C@@H]1OC(C)=O`, the Activity entry in series [1] was “Toxic”; in series [2], “Non-toxic”; in series [3], “Toxic”; in series [4] it was “Toxic”. Also, the pKi at Carbonic anhydrase 9 [5] was 7.15.
